Key:
[1] = molecular target: T1, Kappa-type opioid receptor (Homo sapiens, UniProt P41145); assay: Antagonistic activity against cloned human Opioid receptor kappa 1 using U69,593 as ligand in [35S]GTP-gamma-S, assay; type: functional
[2] = molecular target: T2, Opioid receptors; delta & kappa (Homo sapiens) (UniProt P41145+P41143); assay: Ratio of (Ke) delta-opioid receptor to that of (Ke) kappa-opioid receptor; type: protein assay
In short: (§1)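 Selectivity ratios taken from [35S]GTPγS antagonist values in CHO membranes expressing cloned human receptors (μ with DAMGO, δ with Cl-DPDPE, κ with U69,593), as μ/κ and δ/κ. Values are means of five or six experiments.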

[3] = molecular target: T3, Delta-type opioid receptor (Homo sapiens, UniProt P41143); assay: Antagonistic activity against cloned human Opioid receptor delta 1 using DPDPE as ligand in [35S]GTP-gamma-S, assay; type: functional
Mu-type opioid receptor [4] = molecular target: T4, Mu-type opioid receptor (Homo sapiens, UniProt P35372); assay: Binding affinity against cloned human Opioid receptor mu 1 transfected into chinese hamster ovary cells using [3H]DAMGO as radioligand; type: cell-based
In short: (§2)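 Competition binding in CHO cells transfected with cloned human opioid receptors, using [3H]DAMGO (μ), [3H]Cl-DPDPE (δ) and [3H]U69,593 (κ) as displaced radioligands. Hill slopes were examined. Data are averages of two experiments, each run in triplicate.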

[5] = molecular target: T5, Opioid receptors; mu & kappa (Homo sapiens) (UniProt P41145+P35372); assay: Ratio of (Ke) mu-opioid receptor to that of (Ke) kappa-opioid receptor; type: protein assay; in short: as §1
[6] = molecular target: T3, Delta-type opioid receptor; assay: Binding affinity against cloned human Opioid receptor delta 1 transfected into chinese hamster ovary cells using [3H]Cl-DPDPE as radioligand; type: cell-based; in short: as §2
[7] = molecular target: T2, Opioid receptors; delta & kappa (Homo sapiens); assay: Ratio of (Ki) delta-opioid receptor to that of (Ki) kappa-opioid receptor; type: protein assay
In short: (§3)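 Ki ratios μ/κ and δ/κ from competition binding in CHO cells with cloned human receptors, displacing [3H]DAMGO, [3H]Cl-DPDPE or [3H]U69,593. Data are averages of two experiments, each run in triplicate.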

[8] = molecular target: T1, Kappa-type opioid receptor; assay: Binding affinity against cloned human Opioid receptor kappa 1 transfected into chinese hamster ovary cells using [3H]U-69593 as radioligand; type: cell-based; in short: as §2
[9] = molecular target: T5, Opioid receptors; mu & kappa (Homo sapiens); assay: Ratio of (Ki) mu-opioid receptor to that of (Ki) kappa-opioid receptor; type: protein assay; in short: as §3
Mu-type opioid receptor [10] = molecular target: T4, Mu-type opioid receptor; assay: Antagonistic activity against cloned human Opioid receptor mu 1 using DAMGO as ligand in [35S]GTP-gamma-S, assay; type: functional

T1 sequence (P41145 whole entry): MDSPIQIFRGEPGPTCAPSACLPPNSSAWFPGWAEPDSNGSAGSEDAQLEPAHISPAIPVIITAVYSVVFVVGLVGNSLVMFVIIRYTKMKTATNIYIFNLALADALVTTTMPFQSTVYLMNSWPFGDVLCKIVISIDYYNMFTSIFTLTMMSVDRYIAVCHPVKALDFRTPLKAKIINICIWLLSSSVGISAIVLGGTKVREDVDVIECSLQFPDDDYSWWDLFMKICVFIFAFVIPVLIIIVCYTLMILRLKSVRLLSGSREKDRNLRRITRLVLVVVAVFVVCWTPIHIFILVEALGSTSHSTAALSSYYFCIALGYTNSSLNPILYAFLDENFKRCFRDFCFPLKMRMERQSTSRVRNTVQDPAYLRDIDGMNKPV
T5 sequence (P35372 whole entry, looked up): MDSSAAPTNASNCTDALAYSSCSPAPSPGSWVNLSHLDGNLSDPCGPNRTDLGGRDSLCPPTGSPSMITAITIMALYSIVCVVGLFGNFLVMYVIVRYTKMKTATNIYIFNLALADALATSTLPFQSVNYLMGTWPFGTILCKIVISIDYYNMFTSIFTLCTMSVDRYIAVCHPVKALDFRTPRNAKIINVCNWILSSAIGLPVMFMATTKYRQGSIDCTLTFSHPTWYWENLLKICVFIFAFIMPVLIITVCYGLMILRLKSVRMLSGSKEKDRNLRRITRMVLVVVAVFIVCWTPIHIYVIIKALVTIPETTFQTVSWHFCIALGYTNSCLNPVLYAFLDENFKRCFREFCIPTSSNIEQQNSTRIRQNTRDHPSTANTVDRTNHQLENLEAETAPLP
T5 sequence (P41145 whole entry, looked up): as the sequence (P41145 whole entry) above
T4 sequence (P35372 whole entry): as the sequence (P35372 whole entry, looked up) above
T3 sequence (P41143 whole entry): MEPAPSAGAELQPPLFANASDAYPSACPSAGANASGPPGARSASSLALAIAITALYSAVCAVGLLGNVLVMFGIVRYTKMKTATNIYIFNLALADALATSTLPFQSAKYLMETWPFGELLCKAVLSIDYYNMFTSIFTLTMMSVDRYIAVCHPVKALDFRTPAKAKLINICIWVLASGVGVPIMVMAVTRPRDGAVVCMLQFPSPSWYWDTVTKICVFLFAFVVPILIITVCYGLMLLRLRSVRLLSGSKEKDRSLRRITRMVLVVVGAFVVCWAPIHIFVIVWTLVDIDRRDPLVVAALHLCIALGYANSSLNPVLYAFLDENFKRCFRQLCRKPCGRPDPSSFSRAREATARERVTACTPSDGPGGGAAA
T2 sequence (P41143 whole entry, looked up): as the sequence (P41143 whole entry) above
T2 sequence (P41145 whole entry, looked up): as the sequence (P41145 whole entry) above

N/C(=N\CCc1ccc2[nH]c3c(c2c1)C[C@@]1(O)[C@H]2Cc4ccc(O)c5c4[C@@]1(CCN2CC1CC1)[C@H]3O5)NCc1ccc([N+](=O)[O-])cc1
Ke [1]: 0.17 nM | Ratio [2]: 8 | Ke [3]: 1.34 nM | Ki (Mu-type opioid receptor [4]): 9.21 nM | Ratio [5]: 13 | Ki [6]: 11.7 nM | Ratio [7]: 5 | Ki [8]: 2.14 nM | Ratio [9]: 4 | Ke (Mu-type opioid receptor [10]): 2.2 nM

N=C(N)NCc1ccc2[nH]c3c(c2c1)C[C@@]1(O)[C@H]2Cc4ccc(O)c5c4[C@@]1(CCN2CC1CC1)[C@H]3O5
Ke [1]: 0.04 nM | Ratio [2]: 389 | Ke [3]: 15.5 nM | Ki (Mu-type opioid receptor [4]): 36.9 nM | Ratio [5]: 81 | Ki [6]: 70 nM | Ratio [7]: 389 | Ki [8]: 0.18 nM | Ratio [9]: 205 | Ke (Mu-type opioid receptor [10]): 3.23 nM

CCCC/N=C(\NCCCC)NCCc1ccc2[nH]c3c(c2c1)C[C@@]1(O)[C@H]2Cc4ccc(O)c5c4[C@@]1(CCN2CC1CC1)[C@H]3O5
Ke [1]: 0.39 nM | Ratio [2]: 3 | Ke [3]: 1.05 nM | Ki (Mu-type opioid receptor [4]): 7.89 nM | Ratio [5]: 12 | Ki [6]: 6.73 nM | Ratio [7]: 1.5 | Ki [8]: 4.8 nM | Ratio [9]: 1.5 | Ke (Mu-type opioid receptor [10]): 4.62 nM

Oc1ccc2c3c1O[C@H]1c4[nH]c5ccc(N/C(=N/CC6CC6)NCc6ccccc6)cc5c4C[C@@]4(O)[C@@H](C2)N(CC2CC2)CC[C@]314
Ke [1]: 0.17 nM | Ratio [2]: 19 | Ke [3]: 3.28 nM | Ki (Mu-type opioid receptor [4]): 17.7 nM | Ratio [5]: 16 | Ki [6]: 18.1 nM | Ratio [7]: 5 | Ki [8]: 3.91 nM | Ratio [9]: 4.5 | Ke (Mu-type opioid receptor [10]): 2.75 nM

N/C(=N/Cc1ccc(O)cc1)Nc1ccc2[nH]c3c(c2c1)C[C@@]1(O)[C@H]2Cc4ccc(O)c5c4[C@@]1(CCN2CC1CC1)[C@H]3O5
Ke [1]: 0.1 nM | Ratio [2]: 183 | Ke [3]: 18.3 nM | Ki (Mu-type opioid receptor [4]): 14.7 nM | Ratio [5]: 127 | Ki [6]: 41.9 nM | Ratio [7]: 13 | Ki [8]: 3.26 nM | Ratio [9]: 4.5 | Ke (Mu-type opioid receptor [10]): 12.7 nM

N/C(=N\CCc1ccc2[nH]c3c(c2c1)C[C@@]1(O)[C@H]2Cc4ccc(O)c5c4[C@@]1(CCN2CC1CC1)[C@H]3O5)NCc1ccc(N)cc1
Ke [1]: 0.25 nM | Ratio [2]: 4 | Ke [3]: 0.95 nM | Ki (Mu-type opioid receptor [4]): 7.78 nM | Ratio [5]: 6 | Ki [6]: 5.05 nM | Ratio [7]: 5 | Ki [8]: 0.95 nM | Ratio [9]: 8 | Ke (Mu-type opioid receptor [10]): 1.57 nM

N/C(=N/Cc1ccc(Cl)cc1)Nc1ccc2[nH]c3c(c2c1)C[C@@]1(O)[C@H]2Cc4ccc(O)c5c4[C@@]1(CCN2CC1CC1)[C@H]3O5
Ke [1]: 0.14 nM | Ratio [2]: 55 | Ke [3]: 7.67 nM | Ki (Mu-type opioid receptor [4]): 29.8 nM | Ratio [5]: 37 | Ki [6]: 85 nM | Ratio [7]: 129 | Ki [8]: 0.66 nM | Ratio [9]: 45 | Ke (Mu-type opioid receptor [10]): 5.24 nM

N/C(=N/Cc1ccccc1)Nc1ccc2[nH]c3c(c2c1)C[C@@]1(O)[C@H]2Cc4ccc(O)c5c4[C@@]1(CCN2CC1CC1)[C@H]3O5
Ke [1]: 0.06 nM | Ratio [2]: 68 | Ke [3]: 4.09 nM | Ki (Mu-type opioid receptor [4]): 10.5 nM | Ratio [5]: 24 | Ki [6]: 26.8 nM | Ratio [7]: 31 | Ki [8]: 0.86 nM | Ratio [9]: 12 | Ke (Mu-type opioid receptor [10]): 1.41 nM

N/C(=N\CCc1ccc2[nH]c3c(c2c1)C[C@@]1(O)[C@H]2Cc4ccc(O)c5c4[C@@]1(CCN2CC1CC1)[C@H]3O5)NCc1ccccc1
Ke [1]: 0.13 nM | Ratio [2]: 10 | Ke [3]: 1.36 nM | Ki (Mu-type opioid receptor [4]): 3.54 nM | Ratio [5]: 23 | Ki [6]: 7.24 nM | Ratio [7]: 5 | Ki [8]: 1.42 nM | Ratio [9]: 2 | Ke (Mu-type opioid receptor [10]): 2.94 nM

N=C(N)NCCc1ccc2[nH]c3c(c2c1)C[C@@]1(O)[C@H]2Cc4ccc(O)c5c4[C@@]1(CCN2CC1CC1)[C@H]3O5
Ke [1]: 0.4 nM | Ratio [2]: 2 | Ke [3]: 0.88 nM | Ki (Mu-type opioid receptor [4]): 5.69 nM | Ratio [5]: 3 | Ki [6]: 4.93 nM | Ratio [7]: 10 | Ki [8]: 0.49 nM | Ratio [9]: 12 | Ke (Mu-type opioid receptor [10]): 1.25 nM

N/C(=N\CCc1ccc2[nH]c3c(c2c1)C[C@@]1(O)[C@H]2Cc4ccc(O)c5c4[C@@]1(CCN2CC1CC1)[C@H]3O5)NCc1ccc(Cl)cc1
Ke [1]: 0.23 nM | Ratio [2]: 6 | Ke [3]: 1.48 nM | Ki (Mu-type opioid receptor [4]): 7.74 nM | Ratio [5]: 11 | Ki [6]: 19.2 nM | Ratio [7]: 8 | Ki [8]: 2.41 nM | Ratio [9]: 3 | Ke (Mu-type opioid receptor [10]): 2.61 nM

N/C(=N/Cc1cccc(O)c1)Nc1ccc2[nH]c3c(c2c1)C[C@@]1(O)[C@H]2Cc4ccc(O)c5c4[C@@]1(CCN2CC1CC1)[C@H]3O5
Ke [1]: 0.13 nM | Ratio [2]: 33 | Ke [3]: 4.35 nM | Ki (Mu-type opioid receptor [4]): 14.2 nM | Ratio [5]: 33 | Ki [6]: 17.6 nM | Ratio [7]: 6 | Ki [8]: 2.74 nM | Ratio [9]: 5 | Ke (Mu-type opioid receptor [10]): 4.28 nM

N/C(=N/Cc1ccc([N+](=O)[O-])cc1)Nc1ccc2[nH]c3c(c2c1)C[C@@]1(O)[C@H]2Cc4ccc(O)c5c4[C@@]1(CCN2CC1CC1)[C@H]3O5
Ke [1]: 0.18 nM | Ratio [2]: 93 | Ke [3]: 16.7 nM | Ki (Mu-type opioid receptor [4]): 26.3 nM | Ratio [5]: 21 | Ki [6]: 95.8 nM | Ratio [7]: 60 | Ki [8]: 1.61 nM | Ratio [9]: 16 | Ke (Mu-type opioid receptor [10]): 3.71 nM

N/C(=N/Cc1ccc(N)cc1)Nc1ccc2[nH]c3c(c2c1)C[C@@]1(O)[C@H]2Cc4ccc(O)c5c4[C@@]1(CCN2CC1CC1)[C@H]3O5
Ke [1]: 0.09 nM | Ratio [2]: 120 | Ke [3]: 10.8 nM | Ki (Mu-type opioid receptor [4]): 7.89 nM | Ratio [5]: 14 | Ki [6]: 23.9 nM | Ratio [7]: 68 | Ki [8]: 0.63 nM | Ratio [9]: 13 | Ke (Mu-type opioid receptor [10]): 1.22 nM

CCCC/N=C(\NCCCC)Nc1ccc2[nH]c3c(c2c1)C[C@@]1(O)[C@H]2Cc4ccc(O)c5c4[C@@]1(CCN2CC1CC1)[C@H]3O5
Ke [1]: 0.44 nM | Ratio [2]: 12 | Ke [3]: 5.24 nM | Ki (Mu-type opioid receptor [4]): 18.3 nM | Ratio [5]: 13 | Ki [6]: 15 nM | Ratio [7]: 2 | Ki [8]: 6.96 nM | Ratio [9]: 3 | Ke (Mu-type opioid receptor [10]): 5.66 nM

CCCN/C(=N\CC1CC1)Nc1ccc2[nH]c3c(c2c1)C[C@@]1(O)[C@H]2Cc4ccc(O)c5c4[C@@]1(CCN2CC1CC1)[C@H]3O5
Ke [1]: 0.08 nM | Ratio [2]: 79 | Ke [3]: 6.31 nM | Ki (Mu-type opioid receptor [4]): 22.4 nM | Ratio [5]: 41 | Ki [6]: 15.5 nM | Ratio [7]: 6.5 | Ki [8]: 2.38 nM | Ratio [9]: 9 | Ke (Mu-type opioid receptor [10]): 3.26 nM

CCC/N=C(\NCCC)Nc1ccc2[nH]c3c(c2c1)C[C@@]1(O)[C@H]2Cc4ccc(O)c5c4[C@@]1(CCN2CC1CC1)[C@H]3O5
Ke [1]: 0.26 nM | Ratio [2]: 9 | Ke [3]: 2.43 nM | Ki (Mu-type opioid receptor [4]): 9.83 nM | Ratio [5]: 18 | Ki [6]: 8.52 nM | Ratio [7]: 3 | Ki [8]: 2.72 nM | Ratio [9]: 4 | Ke (Mu-type opioid receptor [10]): 4.59 nM

— ChEMBL document CHEMBL1145928, “Guanidino N-substituted and N,N-disubstituted derivatives of the kappa-opioid antagonist GNTI” (J Med Chem, 2003)
